SMILES strings stand for the structures.

The subject of data set [1] is HUVEC invasion by S. aureus ATCC 29213 (MSSA). The experiment in a line: Invasion assay: HUVEC infected with Alexa Fluor 488-labeled MSSA, flow cytometry. In kind it is cell-based, human. The conditions noted are these: for Internalized bacteria (% vehicle control ± SEM), RSM structural analog: N = 5.
The test system of the next data set is HUVEC. The experiment in a line: Cytotoxicity assay. As to conditions: 10 μmol/L; for Mean fluorescence intensity (×10^4± SEM), Compound: PI fluorescence, N = 3. Format: cell-based, human. In a few lines: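 HUVEC plated and compound-treated as for invasion: 1×10^5 cells/ml in 35 mm dishes or 1×10^4 cells/ml in 96-well plates, Attachment Factor-coated. Cells scraped and washed in FACS buffer (2% BSA/0.1% sodium azide/PBS). Brief incubation with propidium iodide at 0.5 mg/ml, then fluorescence read at once on Accuri C6 flow cytometer; MFI reported.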

The test system of another data set is MSSA (ATCC 29213). The experiment in a line: Bactericidal activity assay, MSSA. The conditions noted are these: 10 μmol/L; for CFU/ml (×10^10± SEM), Compound: 1 h, 1.2 × 10^8 CFU/ml incubated, N = 3. In kind it is cell-based, Staphylococcus aureus. In a few lines: (§1)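 Washed S. aureus (overnight TSB at 225 rpm, 37°C; subcultured; saline-washed), 1.2 × 10^8 CFU/ml, incubated with test compound or vehicle control in EndoGRO-LS medium (1 h, 5% CO2, 37°C). Serial dilutions plated on tryptic soy agar (18-20 h, 37°C); colonies counted and CFU/ml calculated.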

The subject of data set [2] is endothelial cell invasion by S. aureus. As to conditions: cited from earlier work.
In a further data set the test system is S. aureus pneumonia. The conditions noted are these: cited from earlier work.
Data set [3] relates to HUVEC invasion by MRSA252 NRS71. The experiment in a line: Invasion assay with hospital MRSA strain. Format: cell-based, human. As to conditions: 10 μmol/L, 18-20 h pretreatment. The essentials:
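HUVEC pretreated 18-20 h with test compound or vehicle. MRSA252 NRS71 labeled through protein A with rabbit anti-mouse IgG Alexa Fluor 488 (final 8 μg/ml, RT, 20 min), washed, set to 3×10^8 CFU/ml. Infection at MOI 1440 (1 h, 37°C, 5% CO2), then lysostaphin (20 μg/ml)/gentamicin (50 μg/ml) for 45 min. Cells scraped and fixed in 1% BSA/0.74% formaldehyde; MFI from 1500 FSC/SSC-gated cells, as % control.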

A further data set concerns HUVEC invasion by NRS123. The experiment in a line: Invasion assay with community-acquired MRSA strain. Format: cell-based, human. The conditions noted are these: 10 μmol/L, 18-20 h pretreatment. The essentials: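 Attachment Factor-coated dishes seeded with HUVEC, pretreated 18-20 h with test compound or matched vehicle. Stocks were 5 mmol/L in DMSO or PEG, diluted to 1 mmol/L in solvent, then into EndoGRO-LS. Unlabeled saline-washed NRS123 at MOI 1440 (1 h, 37°C). Extracellular bacteria killed with 20 μg/ml lysostaphin/50 μg/ml gentamicin (45 min). Cells lysed with 1% saponin/PBS (20 min); dilutions plated on TSA (16 h), CFU/ml counted.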

Data set [4] concerns actin stress fibers in HUVEC. The experiment in a line: Actin stress fiber disassembly, immunofluorescence. In kind it is cell-based, human. The conditions noted are these: 10 μmol/L, 18-20 h, infected 1 h. In a few lines: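 HUVEC (3 × 10^5/ml, Attachment Factor-coated glass-bottom dishes) pretreated 18-20 h with PEG vehicle or test compound. Infected with S. aureus (MOI 1200, 1 h, 5% CO2, 37°C), PBS-washed, fixed in 4% paraformaldehyde (30 min), then permeabilized/blocked in 0.1% Triton/1% BSA. Stained with Alexa Fluor 488 phalloidin (1:40), imaged by confocal (40X water immersion). Scored as % cells lacking stress fibers, 100-200 cells/treatment from random fields; χ2 test.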

In data set [5] the test system is vinculin-containing adhesion complexes in HUVEC. The experiment in a line: Vinculin-containing adhesion complexes, immunofluorescence. In kind it is cell-based, human. The conditions noted are these: 10 μmol/L, 18-20 h; vehicle control 64%. The essentials:
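HUVEC at 3 × 10^4 on Attachment Factor-coated glass-bottom dishes, treated 18-20 h with DMSO vehicle or test compound. Fixed, then permeabilized/blocked (0.1% Triton/1% BSA). Stained with anti-vinculin (1:25), then rabbit anti-mouse Alexa Fluor 488 (1:250). Confocal imaging at 63X water immersion; Z-stack maximum projections. Percentage of cells with adhesion complexes from 100-200 cells/treatment in random fields; χ2 test.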

Another data set has as its system β1 integrin subunit. The experiment in a line: β1 integrin surface expression, flow cytometry. Format: cell-based, human. As to conditions: 10 μmol/L, 18-20 h, vs vehicle control. In a few lines:
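Following 18-20 h pretreatment (DMSO vehicle or test compound), integrin recycling stopped at 4°C for 15 min. Cells scraped and washed in FACS buffer, stained with PE-conjugated anti-β1 (30 min, on ice), then fixed in FACS buffer with 4% paraformaldehyde. PE MFI measured on 600 FSC-A/SSC-A-gated cells; expressed as percent control; Mann-Whitney Rank Sum test.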

Data set [6] relates to HUVEC adhesion to human fibronectin. The experiment in a line: Fibronectin adhesion assay. Format: cell-based. The conditions noted are these: 10 μmol/L, 18-20 h; vehicle control 24±4%. The essentials: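 Compound or DMSO vehicle applied to HUVEC for 18-20 h (invasion-assay plating). Wells coated with human fibronectin (20 μg/ml, 2 h, 37°C) and blocked with 2% BSA (30 min, RT). Scraped cells counted by flow cytometry for input, re-plated 2 h at 37°C/5% CO2. After PBS washes, adherent cells trypsinized, fixed, counted; normalized to input. Two pooled experiments, n=8/treatment.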

A further data set deals with MRSA252 NRS71. The experiment in a line: Bactericidal activity assay, MRSA252 NRS71. In kind it is cell-based, Staphylococcus aureus. The conditions noted are these: 10 μmol/L. In a few lines: as §1
For the next data set, the system named is NRS123. The experiment in a line: Bactericidal activity assay, NRS123. In kind it is cell-based, Staphylococcus aureus. In a few lines: as §1
For data set [7], the system named is HUVEC infected with Staphylococcus aureus. The experiment in a line: Transmission electron microscopy of infected HUVEC. In kind it is cell-based, human. As to conditions: 10 μmol/L, 18-20 h pretreatment, infected 2 h. The essentials:
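Coverslip HUVEC (3 × 10^5/ml) pretreated 18-20 h with PEG vehicle or test compound, infected with S. aureus (MOI 30, 2 h, 37°C). Lysostaphin/gentamicin removal (45 min), then 24 h in antibiotic medium. Fixed in 2.5% glutaraldehyde/2.0% paraformaldehyde/2 mmol/L Ca/1 mmol/L Mg; post-fixed in 1% OsO4/1.5% ferrocyanide in 0.1 mol/L cacodylate. Ethanol/propylene oxide dehydration, resin embedding. Ultrathin sections stained with uranyl acetate/lead citrate, imaged at 120 kV.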

Take `COc1ccc(C2=NN(c3ccc(S(N)(=O)=O)cc3)C(c3ccc4c(c3)OCO4)C2)cc1` (stereo not shown) [RSM 06]: the “Internalized bacteria (% vehicle control ± SEM), RSM structural analog” value in [1] (10 μmol/L) amounted to 23 ± 1 % ^†††. For the same molecule, the “Mean fluorescence intensity (×10^4± SEM), Compound” value in the data set on HUVEC was 2.8 ± 0.1 ×10^4. The “CFU/ml (×10^10± SEM), Compound” value in the data set on MSSA (ATCC 29213) came to 1.0 ± 0.3 CFU/ml ×10^10.

Regarding `NS(=O)(=O)c1ccc(N2N=C(c3ccccc3)CC2c2ccc3c(c2)OCO3)cc1` (stereo not shown) [RSM 05], the “Internalized bacteria (% vehicle control ± SEM), RSM structural analog” value in data set [1] (10 μmol/L) is recorded as 38 ± 3 % ^††. The “Mean fluorescence intensity (×10^4± SEM), Compound” value with HUVEC is 3.9 ± 0.2 ×10^4. For the same molecule, in the data set on MSSA (ATCC 29213), the “CFU/ml (×10^10± SEM), Compound” value is recorded as 1.6 ± 0.3 CFU/ml ×10^10.

Turning to `COc1ccc(C2C3Cc4ccccc4C3=NN2c2ccc(S(N)(=O)=O)cc2)cc1` (stereo not shown) [RSM 21], in [1] (10 μmol/L), the “Internalized bacteria (% vehicle control ± SEM), RSM structural analog” value is 79 ± 3 % ^†. Besides, in the data set with HUVEC, the “Mean fluorescence intensity (×10^4± SEM), Compound” value is reported as 2.8 ± 0.09 ×10^4. Besides, the “CFU/ml (×10^10± SEM), Compound” value in the data set on MSSA (ATCC 29213) is recorded as 3.0 ± 0.2 CFU/ml ×10^10.

In the case of `COc1ccc(C2C(C)C(c3ccccc3)=NN2c2ccc(S(N)(=O)=O)cc2)cc1` (stereo not shown) [RSM 19], in data set [1] (10 μmol/L), the “Internalized bacteria (% vehicle control ± SEM), RSM structural analog” value stood at 61 ± 2 % ^††. In addition, the “Mean fluorescence intensity (×10^4± SEM), Compound” value in the data set on HUVEC is on record as 2.6 ± 0.01 ×10^4.

On to `COc1ccc(C2CC(c3ccccc3)=NN2c2ccc(S(N)(=O)=O)cc2)cc1OC` (stereo not shown) [RSM 15], for which the “Internalized bacteria (% vehicle control ± SEM), RSM structural analog” value in [1] (10 μmol/L) came out at 45 ± 1 % ^†††. The “Mean fluorescence intensity (×10^4± SEM), Compound” value in the data set on HUVEC is 4.0 ± 0.4 ×10^4. Also, the “CFU/ml (×10^10± SEM), Compound” value in the data set with MSSA (ATCC 29213) stood at 2.0 ± 0.2 CFU/ml ×10^10.

For `COc1ccc(C2=NN(c3ccc(S(N)(=O)=O)cc3)C(c3ccc(OC)c(OC)c3)C2)cc1` (stereo not shown) [RSM 16], the “Internalized bacteria (% vehicle control ± SEM), RSM structural analog” value in data set [1] (10 μmol/L) is listed as 63 ± 4 % ^†††. Moreover, in the data set on HUVEC, the “Mean fluorescence intensity (×10^4± SEM), Compound” value was 1.4 ± 0.2 ×10^4. Besides, the “CFU/ml (×10^10± SEM), Compound” value in the data set on MSSA (ATCC 29213) amounted to 1.8 ± 0.4 CFU/ml ×10^10.

Take `COCCOc1ccc(C2=NN(c3ccc(S(N)(=O)=O)cc3)C(c3ccc(Cl)cc3)C2)cc1` (stereo not shown) [RSM 20]: in [1] (10 μmol/L), the “Internalized bacteria (% vehicle control ± SEM), RSM structural analog” value came to 61 ± 4 % ^††. The “Mean fluorescence intensity (×10^4± SEM), Compound” value in the data set with HUVEC is recorded as 2.1 ± 0.2 ×10^4. In addition, in the data set on MSSA (ATCC 29213), the “CFU/ml (×10^10± SEM), Compound” value is on record as 2.1 ± 0.4 CFU/ml ×10^10.

On to `COc1ccc(C2=NN(c3ccc(S(N)(=O)=O)cc3)C(c3ccccc3)C2)cc1` (stereo not shown) [RSM 07], for which the “Internalized bacteria (% vehicle control ± SEM), RSM structural analog” value in data set [1] (10 μmol/L) is reported as 34 ± 2 % ^††. Also, in the data set on HUVEC, the “Mean fluorescence intensity (×10^4± SEM), Compound” value is reported as 2.5 ± 0.4 ×10^4. Also, the “CFU/ml (×10^10± SEM), Compound” value with MSSA (ATCC 29213) is 2.8 ± 0.3 CFU/ml ×10^10.

Turning to `CCC(C)(C)C(=O)O[C@H]1C[C@@H](C)C=C2C=C[C@H](C)[C@H](CC[C@@H]3C[C@@H](O)CC(=O)O3)[C@H]21` [simvastatin], the “Endothelial cell invasion by S. aureus” value in [2] is reported as “decreased”. Besides, in the data set on S. aureus pneumonia, the “Survival in a murine model of pneumonia” value is listed as “improved survival”.

Take `COc1ccc(C2CC(c3ccccc3)=NN2c2ccc(S(N)(=O)=O)cc2)cc1` (stereo not shown) [ML 141, 4-[3-(4-methoxyphenyl)-5-phenyl-3,4-dihydropyrazol-2-yl]benzenesulfonamide]: the “Mean fluorescence intensity in washout samples (reversibility)” value in [1] (10 μmol/L 1 h pretreatment, media replaced with vehicle 40 min prior to invasion) is recorded as “returned to baseline”. In data set [1] (10 μmol/L, 18-20 h pretreatment, 1 h infection), the “Mean fluorescence intensity compared to vehicle control” value is given as “lower”. For the same molecule, in data set [3], the “Invasion by MRSA252 NRS71” value is reported as “inhibited invasion”. Besides, in the data set on HUVEC invasion by NRS123, the “Invasion by NRS123” value is on record as “inhibited invasion”. Further, the “Actin stress fibers in infected cells” value in data set [4] is on record as “remained intact”. Moreover, the “HUVEC with vinculin-containing adhesion complexes” value in data set [5] was 37%. Besides, in the data set with β1 integrin subunit, the “Expression of β1” value was “No difference”. Further, the “HUVEC adhesion to fibronectin” value in data set [6] is 14±2%. Also, the “Mean fluorescence intensity (×10^4± SEM), Compound” value in the data set on HUVEC is given as 2.1 ± 0.3 ×10^4. Also, the “Cytotoxicity in HUVEC” value in the data set with HUVEC (incubated 1 h) is reported as “Cytotoxicity was not detected”. In the data set on MSSA (ATCC 29213), the “Bactericidal activity against MSSA” value is on record as “Bactericidal activity was not detected” and the “CFU/ml (×10^10± SEM), Compound” value is on record as 1.8 ± 0.6 CFU/ml ×10^10. Also, the “Bactericidal activity against MRSA252 NRS71” value in the data set on MRSA252 NRS71 is “Bactericidal activity was not detected”. For the same molecule, in the data set on MRSA252 NRS71 (1 h, 1.2 × 10^8 CFU/ml incubated), the “CFU/ml recovered, MRSA252 NRS71” value is reported as 1.9 × 10^10 ±0.2 CFU/ml. In addition, the “Bactericidal activity against NRS123” value in the data set with NRS123 (10 μmol/L) is “Bactericidal activity was not detected”. Besides, the “CFU/ml recovered, NRS123” value in the data set with NRS123 (1.2 × 10^8 CFU/ml incubated, vehicle control 4.5 × 10^10 ±0.6) was 5.6 × 10^10 ±1.5 CFU/ml. In data set [7], the “Organelles 24 h post-invasion (ultrastructure)” value is on record as “remained intact”. The “Filopodia at the host cell membrane in response to bacteria” value in [7] (24 h post-invasion) is recorded as “not detected”.

The values are drawn from publication PMC4469273 (Current pharmaceutical biotechnology, 2014).
